ChEMBL document CHEMBL1268850, “Search for antifungal compounds from the wood of durable tropical trees” (2010)
Values after ≈ are worked out from the molar mass of the structure shown.

Legend:
[1] = tested on: Nannizzia gypsea; assay: Antifungal activity against Microsporum gypseum LMGO 10 after 5 days microdilution technique; assay type: functional; conditions: LMGO 10, 120 h
Method in brief: (§1)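 Dermatophytes were maintained on potato dextrose agar and subcultured 5 days at 28 °C before testing. Microdilution followed CLSI M38-A, with extracts at 500 to 0.98 µg/mL and pure compounds at 256 to 0.5 µg/mL. Fluconazole and itraconazole were the references. Plates were incubated at 32 °C and read after 5 days. MIC is the lowest concentration preventing visible growth, in triplicate.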

[2] = tested on: Nannizzia gypsea; assay: Antifungal activity against Microsporum gypseum LMGO 533 after 5 days microdilution technique; assay type: functional; conditions: LMGO 533, 120 h; method in brief: as §1
[3] = tested on: Microsporum canis; assay: Antifungal activity against Microsporum canis LMGO 22 after 5 days microdilution technique; assay type: functional; conditions: LMGO 22, 120 h; method in brief: as §1
[4] = tested on: Microsporum canis; assay: Antifungal activity against Microsporum canis LMGO 02 after 5 days microdilution technique; assay type: functional; conditions: LMGO 02, 120 h; method in brief: as §1
[5] = tested on: Trichophyton rubrum; assay: Antifungal activity against Trichophyton rubrum LMGO 4218 after 5 days microdilution technique; assay type: functional; conditions: LMGO 4218, 120 h; method in brief: as §1
[6] = tested on: Trichophyton rubrum; assay: Antifungal activity against Trichophyton rubrum LMGO 06 after 5 days microdilution technique; assay type: functional; conditions: LMGO 06, 120 h; method in brief: as §1
[7] = tested on: Trichophyton rubrum; assay: Antifungal activity against Trichophyton rubrum LMGO 08 after 5 days microdilution technique; assay type: functional; conditions: LMGO 08, 120 h; method in brief: as §1
[8] = tested on: Trichophyton mentagrophytes; assay: Antifungal activity against Trichophyton mentagrophytes LMGO 1931 after 5 days microdilution technique; assay type: functional; conditions: LMGO 1931, 120 h; method in brief: as §1
[9] = tested on: Candida albicans; assay: Antifungal activity against Candida albicans ATCC 10231 after 5 days microdilution technique; assay type: functional; conditions: ATCC 10231, 120 h
Method in brief: (§2)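 Yeasts were kept on potato dextrose agar and subcultured 2 days at 28 °C before testing. Broth microdilution followed CLSI M27-A2. Crude extracts were tested at 500 to 0.98 µg/mL and pure compounds at 256 to 0.5 µg/mL. Fluconazole (64 to 0.125 µg/mL) and itraconazole (16 to 0.031 µg/mL) served as references. Plates were incubated at 32 °C. MIC is the lowest concentration with no visible growth, in triplicate.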

[10] = tested on: Candida albicans; assay: Antifungal activity against Candida albicans LMGO 102 after 5 days microdilution technique; assay type: functional; conditions: LMGO 102, 120 h; method in brief: as §2
[11] = tested on: Candida parapsilosis; assay: Antifungal activity against Candida parapsilosis ATCC 22019 after 5 days microdilution technique; assay type: functional; conditions: Lodderomyces parapsilosis, ATCC 22019, 120 h; method in brief: as §2
[12] = tested on: Nakaseomyces glabratus; assay: Antifungal activity against Candida glabrata LMGO 44 after 5 days microdilution technique; assay type: functional; conditions: LMGO 44, 120 h; method in brief: as §2
[13] = tested on: Pichia kudriavzevii; assay: Antifungal activity against Candida krusei LMGO 174 after 5 days microdilution technique; assay type: functional; conditions: LMGO 174, 120 h; method in brief: as §2
[14] = tested on: Cryptococcus gattii species complex; assay: Antifungal activity against Cryptococcus gattii LMGO L1 after 5 days microdilution technique; assay type: functional, Cryptococcus bacillisporus; conditions: LMGO L1, 120 h; method in brief: as §2
[15] = tested on: Trichophyton mentagrophytes; assay: Antifungal activity against Trichophyton mentagrophytes LMGO 09 after 5 days microdilution technique; assay type: functional; conditions: LMGO 09, 120 h; method in brief: as §1
[16] = tested on: Candida parapsilosis; assay: Antifungal activity against Candida parapsilosis LMGO 05 after 2 days microdilution technique; conditions: Lodderomyces parapsilosis, LMGO 05, 48 h
[17] = tested on: Pichia kudriavzevii; assay: Antifungal activity against Candida krusei LMGO 174 after 2 days microdilution technique; conditions: LMGO 174, 48 h
[18] = tested on: Nakaseomyces glabratus; assay: Antifungal activity against Candida glabrata LMGO 44 after 2 days microdilution technique; conditions: LMGO 44, 48 h
[19] = tested on: Candida albicans; assay: Antifungal activity against Candida albicans LMGO 102 after 2 days microdilution technique; conditions: LMGO 102, 48 h
[20] = tested on: Candida albicans; assay: Antifungal activity against Candida albicans ATCC 10231 after 2 days microdilution technique; conditions: ATCC 10231, 48 h
[21] = tested on: Cryptococcus gattii species complex; assay: Antifungal activity against Cryptococcus gattii LMGO L1 after 2 days microdilution technique; conditions: LMGO L1, 48 h
[22] = tested on: Candida parapsilosis; assay: Antifungal activity against Candida parapsilosis ATCC 22019 after 2 days microdilution technique; conditions: Lodderomyces parapsilosis, ATCC 22019, 48 h

`OC(Cn1cncn1)(Cn1cncn1)c1ccc(F)cc1F` [FLUCONAZOLE] gave an MIC [1] of 16 µg/mL (≈ 52.2 µM), an MIC [2] of 64 µg/mL (≈ 209 µM) and an MIC [3] greater than 64 µg/mL. For the same compound, the MIC [4] was greater than 64 µg/mL, the MIC [5] was 32 µg/mL (≈ 104 µM) and the MIC [6] was 4 µg/mL (≈ 13.1 µM). It also gave an MIC [7] of 8 µg/mL (≈ 26.1 µM), an MIC [8] of 4 µg/mL (≈ 13.1 µM) and an MIC [9] greater than 64 µg/mL. For the same compound, the MIC [10] was 1 µg/mL (≈ 3.27 µM), the MIC [11] was greater than 64 µg/mL and the MIC [12] was 4 µg/mL (≈ 13.1 µM). It also gave an MIC [13] of 8 µg/mL (≈ 26.1 µM), an MIC [14] greater than 64 µg/mL and an MIC [15] of 16 µg/mL (≈ 52.2 µM). For the same compound, the MIC [16] was 4 µg/mL (≈ 13.1 µM).

`C=CCCCCCCCC[C@@H]1C[C@H](C[C@@H](O)CO)C(=O)O1` [RUBRENOLIDE] showed an MIC [1] of 16 µg/mL (≈ 53.6 µM), an MIC [2] of 256 µg/mL (≈ 858 µM) and an MIC [3] of 128 µg/mL (≈ 429 µM). The MIC [4] was 16 µg/mL (≈ 53.6 µM), the MIC [5] was 16 µg/mL (≈ 53.6 µM) and the MIC [6] was 8 µg/mL (≈ 26.8 µM). For the same compound, the MIC [7] was 8 µg/mL (≈ 26.8 µM), the MIC [8] was 64 µg/mL (≈ 214 µM) and the MIC [15] was 8 µg/mL (≈ 26.8 µM). The MIC [17] was 64 µg/mL (≈ 214 µM), the MIC [18] was 4 µg/mL (≈ 13.4 µM) and the MIC [19] was 16 µg/mL (≈ 53.6 µM). The MIC [20] was 64 µg/mL (≈ 214 µM), the MIC [21] was 256 µg/mL (≈ 858 µM) and the MIC [16] was 32 µg/mL (≈ 107 µM). The MIC [22] was 32 µg/mL (≈ 107 µM).

For `C#CCCCCCCCC[C@@H]1C[C@H](C[C@@H](O)CO)C(=O)O1` [RUBRYNOLIDE], the MIC [1] was 32 µg/mL (≈ 108 µM), the MIC [2] was 32 µg/mL (≈ 108 µM) and the MIC [3] was 64 µg/mL (≈ 216 µM). The MIC [4] was 32 µg/mL (≈ 108 µM), the MIC [5] was 32 µg/mL (≈ 108 µM) and the MIC [6] was 32 µg/mL (≈ 108 µM). For the same compound, the MIC [7] was 32 µg/mL (≈ 108 µM), the MIC [8] was greater than 256 µg/mL and the MIC [15] was 32 µg/mL (≈ 108 µM). The MIC [17] was 64 µg/mL (≈ 216 µM), the MIC [18] was 32 µg/mL (≈ 108 µM) and the MIC [19] was 32 µg/mL (≈ 108 µM). For the same compound, the MIC [20] was 128 µg/mL (≈ 432 µM), the MIC [21] was 128 µg/mL (≈ 432 µM) and the MIC [16] was 128 µg/mL (≈ 432 µM). For the same compound, the MIC [22] was 128 µg/mL (≈ 432 µM).

With `CCC(C)n1ncn(-c2ccc(N3CCN(c4ccc(OCC5COC(Cn6cncn6)(c6ccc(Cl)cc6Cl)O5)cc4)CC3)cc2)c1=O` (centres undefined) [ITRACONAZOLE] the MIC [1] was 0.25 µg/mL (≈ 0.354 µM), the MIC [2] was 0.975 µg/mL (≈ 1.38 µM) and the MIC [3] was 16 µg/mL (≈ 22.7 µM). For the same compound, the MIC [4] was 16 µg/mL (≈ 22.7 µM), the MIC [5] was 0.5 µg/mL (≈ 0.709 µM) and the MIC [6] was 0.125 µg/mL (≈ 0.177 µM). The MIC [7] was 0.125 µg/mL (≈ 0.177 µM), the MIC [8] was 0.5 µg/mL (≈ 0.709 µM) and the MIC [15] was 0.25 µg/mL (≈ 0.354 µM). The MIC [17] was 16 µg/mL (≈ 22.7 µM), the MIC [18] was 0.5 µg/mL (≈ 0.709 µM) and the MIC [19] was greater than 16 µg/mL. For the same compound, the MIC [20] was 0.5 µg/mL (≈ 0.709 µM), the MIC [21] was 2 µg/mL (≈ 2.83 µM) and the MIC [16] was 0.25 µg/mL (≈ 0.354 µM). For the same compound, the MIC [22] was 0.25 µg/mL (≈ 0.354 µM).
